{"source": "ChEMBL document CHEMBL1629555", "about": "“Antimalarial activity of phenylthiazolyl-bearing hydroxamate-based histone deacetylase inhibitors” (Antimicrob Agents Chemother, 2008)", "key": {"Plasmodium falciparum [1]": {"tested_on": "Plasmodium falciparum", "assay": "Antimalarial activity against drug-resistant Plasmodium falciparum W2", "format": "functional, organism-based"}, "[2]": {"assay": "Cytotoxicity against mouse RAW264.7 cells by MTT assay", "format": "cell-based", "conditions": "read-out: LD50 (the source's name)", "method_in_brief": "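LC50 in RAW macrophages was determined by MTT assay, given as the mean of 2–4 experiments with range. Selectivity index = RAW LC50 / lowest P. falciparum IC50.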"}, "[3]": {"assay": "Cytotoxicity against african green monkey Vero cells by MTT assay", "format": "cell-based", "conditions": "chlorocebus sabaeus, read-out: LC50 (the source's name)"}, "Plasmodium falciparum [4]": {"tested_on": "Plasmodium falciparum", "assay": "Antimalarial activity against Plasmodium falciparum at 10 nM after 3.5 hrs", "format": "functional, organism-based", "method_in_brief": "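Infected erythrocytes were exposed to compound for 3.5 h, washed, and returned to culture. Parasite growth was compared with matched controls after 48 h.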"}, "[5]": {"assay": "Inhibition of histone deacetylase assessed as alteration of histone H3 acetylation by cell-based assay", "method_in_brief": "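About 3 × 10^9 erythrocytes infected with late-trophozoite P. falciparum 3D7 were exposed to compound or to DMSO vehicle for 3.5 h at 37°C, and an untreated sample was taken at the start. Histones were extracted, about 6 × 10^8 parasites were loaded per lane on SDS–15% PAGE, and loading was checked by silver stain. Western blots were probed with anti-tetraacetyl-H4 and anti-diacetyl-H3 antisera and detected by ECL.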"}, "Plasmodium berghei [6]": {"tested_on": "Plasmodium berghei", "assay": "Antimalarial activity against Plasmodium berghei infected in mouse assessed as effect on curate rate at split dose of 40 mg/kg/day, po for 3 days", "format": "functional, organism-based", "method_in_brief": "(§1)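 Mice were infected ip with 10^6 P. berghei-parasitized erythrocytes. The compound was given in hydroxyethylcellulose-Tween 20 vehicle, 5 mice per group, starting on day 3 post-infection. Regimens were once-daily or split daily oral doses over 3 days, subcutaneous dosing, or dosing over 7 days. Read-outs were posttreatment parasitemia on day 6 as a fraction of controls and the number of mice cured.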"}, "Plasmodium berghei [7]": {"tested_on": "Plasmodium berghei", "assay": "Antimalarial activity against Plasmodium berghei infected in mouse assessed as effect on cure rate at split dose of 80 mg/kg/day, po for 3 days", "format": "functional, organism-based", "method_in_brief": "as §1"}, "Plasmodium berghei [8]": {"tested_on": "Plasmodium berghei", "assay": "Antimalarial activity against Plasmodium berghei infected in mouse assessed as effect on cure rate at single dose of 20 mg/kg/day, po for 3 days", "format": "functional, organism-based", "method_in_brief": "as §1"}, "Plasmodium berghei [9]": {"tested_on": "Plasmodium berghei", "assay": "Antimalarial activity against Plasmodium berghei infected in mouse assessed as effect on cure rate at 130 mg/kg/day, sc for 3 days", "format": "functional, organism-based", "method_in_brief": "as §1"}, "Plasmodium berghei [10]": {"tested_on": "Plasmodium berghei", "assay": "Antimalarial activity against Plasmodium berghei infected in mouse assessed as parasitemia level at split dose of 80 mg/kg/day, po for 3 days measured on day 6 relative to control", "format": "functional", "method_in_brief": "(§2)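 Blood-stage P. berghei model: mice inoculated ip with 10^6 parasitized erythrocytes. Oral treatment for 3 days, with the daily dose split, in hydroxyethylcellulose-Tween 20 vehicle. Day-6 parasitemia expressed as a fraction of control parasitemia.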"}, "Plasmodium berghei [11]": {"tested_on": "Plasmodium berghei", "assay": "Antimalarial activity against Plasmodium berghei infected in mouse assessed as parasitemia level at split dose of 640 mg/kg/day, po for 3 days measured on day 6 relative to control", "format": "functional", "method_in_brief": "as §2"}, "Plasmodium berghei [12]": {"tested_on": "Plasmodium berghei", "assay": "Antimalarial activity against Plasmodium berghei infected in mouse assessed as parasitemia level at single dose of 40 mg/kg/day, po for 3 days measured on day 6 relative to control", "format": "functional", "method_in_brief": "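Mice infected intraperitoneally with 10^6 P. berghei-parasitized erythrocytes. Drug given orally once daily on days 3, 4 and 5 post-infection in hydroxyethylcellulose-Tween 20 vehicle, 5 mice per dose group. Parasitemia measured on day 6 and expressed as a fraction of untreated control parasitemia.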"}, "Plasmodium berghei [13]": {"tested_on": "Plasmodium berghei", "assay": "Antimalarial activity against Plasmodium berghei infected in mouse assessed as parasitemia level at split dose of 130 mg/kg/day, po for 7 days measured on day 6 relative to control", "format": "functional"}, "Mus musculus": {"tested_on": "Mus musculus", "assay": "Toxicity in Plasmodium berghei-infected mouse assessed as mortality at split dose of 320 mg/kg/day, po for 3 days", "format": "organism-based", "design": "route oral", "conditions": "in vivo, 72 h"}, "Plasmodium berghei [14]": {"tested_on": "Plasmodium berghei", "assay": "Antimalarial activity against Plasmodium berghei infected in mouse assessed as parasitemia level at 52 mg/kg/day for 3 days measured on day 3 in presence of 64 mg/kg/day chloroquine (reference value: 0.46%)", "format": "functional", "method_in_brief": "(§3)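 Mice were infected ip with 10^6 P. berghei-parasitized erythrocytes. The compound was given orally once daily on days 3, 4 and 5 post-infection in hydroxyethylcellulose-Tween 20 vehicle, alone or together with chloroquine, with 5 mice per dose group. Parasitemia (%) was read on days 3 and 6, and cures were counted as animals cured out of 5.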"}, "Plasmodium berghei [15]": {"tested_on": "Plasmodium berghei", "assay": "Antimalarial activity against Plasmodium berghei infected in mouse assessed as effect on cure rate at 32 mg/kg/day for 3 days measured on day 6 in presence of 3.6 mg/kg/day chloroquine", "format": "functional, organism-based", "method_in_brief": "as §3"}, "[16]": {"assay": "Tmax in ICR mouse at 50 mg/kg/day, po by LC/MS analysis", "format": "ADME, organism-based", "design": "route oral", "conditions": "in vivo", "method_in_brief": "(§4)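 Male ICR mice, 8 weeks old, got one 50 mg/kg dose either orally or subcutaneously, with three groups of six mice per route. One mouse per group was killed at 15, 30 and 60 min and at 3, 6 and 24 h. Plasma was deproteinized with 2 volumes of acetonitrile and analysed by LC-MS/MS on a C18 column against 0–500 ng/ml standards, with parent and acid metabolite measured in the same sample. Each six-mouse group was treated as one \"animal\" and fitted to a two-compartment model. AUC was taken by the linear trapezoidal rule extrapolated to infinity, and Cmax and Tmax were read per \"animal\".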"}, "[17]": {"assay": "AUC in ICR mouse at 50 mg/kg/day, sc by LC/MS analysis", "format": "ADME, organism-based", "design": "route subcutaneous", "conditions": "plasma", "method_in_brief": "as §4"}, "[18]": {"assay": "Half life in ICR mouse at 50 mg/kg/day, po by LC/MS analysis", "format": "ADME, organism-based", "design": "route oral", "conditions": "in vivo", "method_in_brief": "as §4"}, "Plasmodium berghei [19]": {"tested_on": "Plasmodium berghei", "assay": "Antimalarial activity against Plasmodium berghei infected in mouse assessed as parasitemia level at 320 mg/kg/day for 3 days measured on day 3 (reference value: 0.46%)", "format": "functional", "method_in_brief": "as §3"}, "Plasmodium berghei [20]": {"tested_on": "Plasmodium berghei", "assay": "Antimalarial activity against Plasmodium berghei infected in mouse assessed as parasitemia level at 320 mg/kg/day for 3 days measured on day 6 (reference value: 37%)", "format": "functional", "method_in_brief": "as §3"}, "Plasmodium berghei [21]": {"tested_on": "Plasmodium berghei", "assay": "Antimalarial activity against Plasmodium berghei infected in mouse assessed as parasitemia level at 32 mg/kg/day for 3 days measured on day 6 (reference value: 37%)", "format": "functional", "method_in_brief": "as §3"}, "Plasmodium berghei [22]": {"tested_on": "Plasmodium berghei", "assay": "Antimalarial activity against Plasmodium berghei infected in mouse assessed as parasitemia level at 0.32 mg/kg/day for 3 days measured on day 6 (reference value: 37%)", "format": "functional"}, "Plasmodium berghei [23]": {"tested_on": "Plasmodium berghei", "assay": "Antimalarial activity against Plasmodium berghei infected in mouse assessed as effect on cure rate at 0.32 mg/kg/day for 3 days", "format": "functional, organism-based"}, "Plasmodium falciparum [24]": {"tested_on": "Plasmodium falciparum", "assay": "Antimicrobial activity against Plasmodium falciparum W2 at […] in presence of artemisinin", "format": "functional", "method_in_brief": "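In vitro fixed-ratio isobologram using a SYBR green I fluorescence assay. […] IC50s were standardized and FIC50 and ΣFIC50 calculated by the Berenbaum method. Reported as the average ΣFIC across dilutions or the average maximum ΣFIC, from at least 2 experiments.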"}, "Plasmodium falciparum [25]": {"tested_on": "Plasmodium falciparum", "assay": "Antimicrobial activity against Plasmodium falciparum D6 infected in Aotus lemurinus lemurinus monkey at […] in presence of azithromycin", "format": "functional"}, "Plasmodium berghei [26]": {"tested_on": "Plasmodium berghei", "assay": "Antimalarial activity against Plasmodium berghei infected in mouse assessed as parasitemia level at 12.8 mg/kg/day for 3 days measured on day 3 in presence of 16 mg/kg/day chloroquine (reference value: 0.46%)", "format": "functional", "method_in_brief": "as §3"}, "Plasmodium berghei [27]": {"tested_on": "Plasmodium berghei", "assay": "Antimalarial activity against Plasmodium berghei infected in mouse assessed as effect on cure rate at 52 mg/kg/day for 3 days measured on day 6 in presence of 64 mg/kg/day chloroquine", "format": "functional, organism-based", "method_in_brief": "as §3"}}, "note": "Active and inactive are the calls of the source. The rule behind the calls is not given here.", "data": [{"smiles": "Nc1cccc(-c2csc(NC(=O)CCCCCCC(=O)NO)n2)c1", "values": [{"measurement": "IC50", "setting": "Plasmodium falciparum [1]", "value": 1.6, "unit": "nM"}, {"measurement": "CC50", "setting": "[2]", "value": 600, "unit": "nM"}, {"measurement": "CC50", "setting": "[3]", "value": 950, "unit": "nM"}, {"measurement": "Activity", "setting": "Plasmodium falciparum [4]", "value": "Active"}, {"measurement": "IC50", "setting": "[5]", "value": 10.4, "unit": "nM"}, {"measurement": "Activity", "setting": "Plasmodium berghei [6]", "value": "inactive"}, {"measurement": "Activity", "setting": "Plasmodium berghei [7]", "value": "inactive"}, {"measurement": "Activity", "setting": "Plasmodium berghei [8]", "value": "inactive"}, {"measurement": "Activity", "setting": "Plasmodium berghei [9]", "value": "inactive"}, {"measurement": "fold change (FC)", "setting": "Plasmodium berghei [10]", "value": 0.05}, {"measurement": "fold change (FC)", "setting": "Plasmodium berghei [11]", "value": 0.001}, {"measurement": "fold change (FC)", "setting": "Plasmodium berghei [12]", "value": 0.12}, {"measurement": "fold change (FC)", "setting": "Plasmodium berghei [13]", "value": 0.01}, {"measurement": "Activity", "setting": "Mus musculus", "value": "Non-toxic"}, {"measurement": "Activity", "setting": "Plasmodium berghei [14]", "value": 0.48, "unit": "%"}, {"measurement": "Activity", "setting": "Plasmodium berghei [15]", "value": "inactive"}, {"measurement": "Tmax", "setting": "[16]", "value": 0.83, "unit": "h"}, {"measurement": "AUC", "setting": "[17]", "value": 3600, "unit": "ng·h/mL"}, {"measurement": "half-life", "setting": "[18]", "value": 3.5, "unit": "h"}, {"measurement": "Activity", "setting": "Plasmodium berghei [19]", "value": 0.52, "unit": "%"}, {"measurement": "Activity", "setting": "Plasmodium berghei [20]", "value": 0.107, "unit": "%"}, {"measurement": "Activity", "setting": "Plasmodium berghei [21]", "value": 21, "unit": "%"}, {"measurement": "Activity", "setting": "Plasmodium berghei [22]", "value": 45, "unit": "%"}, {"measurement": "Activity", "setting": "Plasmodium berghei [23]", "value": "inactive"}, {"measurement": "fractional inhibitory concentration index (FICI)", "setting": "Plasmodium falciparum [24]", "value": 2.1}, {"measurement": "fractional inhibitory concentration index (FICI)", "setting": "Plasmodium falciparum [25]", "value": 1.7}, {"measurement": "Activity", "setting": "Plasmodium berghei [26]", "value": 0.52, "unit": "%"}, {"measurement": "Activity", "setting": "Plasmodium berghei [27]", "value": "inactive"}]}]}
